For series [1], the system named is Rattus norvegicus. Briefly: Antidepressant-like activity in Wistar rat assessed as immobility time at 10 mg/kg, po administered at 1, 5, 23.5 hrs prior to testing measured for 5 mins by forced swimming test (reference value: 211.3 to 232.2 secs). The series is classed as functional.
Series [2] in a line: Total clearance in Sprague-Dawley rat at 1 mg/kg, iv by LC/MS/MS analysis. As to conditions: in vivo. The series is classed as ADME, organism-based. In short, it runs like this: (§1)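 Single intravenous dose to male Sprague–Dawley rats (n = 4). Jugular vein blood drawn at 0.05, 0.25, 0.5, 1, 2, 4, 8 and 24 h, heparin anticoagulant, plasma separated by centrifugation. Plasma drug level measured by LC/MS/MS.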

The target of series [3] is T1, Mineralocorticoid receptor (Homo sapiens, UniProt P08235).
T1 sequence (P08235 whole entry): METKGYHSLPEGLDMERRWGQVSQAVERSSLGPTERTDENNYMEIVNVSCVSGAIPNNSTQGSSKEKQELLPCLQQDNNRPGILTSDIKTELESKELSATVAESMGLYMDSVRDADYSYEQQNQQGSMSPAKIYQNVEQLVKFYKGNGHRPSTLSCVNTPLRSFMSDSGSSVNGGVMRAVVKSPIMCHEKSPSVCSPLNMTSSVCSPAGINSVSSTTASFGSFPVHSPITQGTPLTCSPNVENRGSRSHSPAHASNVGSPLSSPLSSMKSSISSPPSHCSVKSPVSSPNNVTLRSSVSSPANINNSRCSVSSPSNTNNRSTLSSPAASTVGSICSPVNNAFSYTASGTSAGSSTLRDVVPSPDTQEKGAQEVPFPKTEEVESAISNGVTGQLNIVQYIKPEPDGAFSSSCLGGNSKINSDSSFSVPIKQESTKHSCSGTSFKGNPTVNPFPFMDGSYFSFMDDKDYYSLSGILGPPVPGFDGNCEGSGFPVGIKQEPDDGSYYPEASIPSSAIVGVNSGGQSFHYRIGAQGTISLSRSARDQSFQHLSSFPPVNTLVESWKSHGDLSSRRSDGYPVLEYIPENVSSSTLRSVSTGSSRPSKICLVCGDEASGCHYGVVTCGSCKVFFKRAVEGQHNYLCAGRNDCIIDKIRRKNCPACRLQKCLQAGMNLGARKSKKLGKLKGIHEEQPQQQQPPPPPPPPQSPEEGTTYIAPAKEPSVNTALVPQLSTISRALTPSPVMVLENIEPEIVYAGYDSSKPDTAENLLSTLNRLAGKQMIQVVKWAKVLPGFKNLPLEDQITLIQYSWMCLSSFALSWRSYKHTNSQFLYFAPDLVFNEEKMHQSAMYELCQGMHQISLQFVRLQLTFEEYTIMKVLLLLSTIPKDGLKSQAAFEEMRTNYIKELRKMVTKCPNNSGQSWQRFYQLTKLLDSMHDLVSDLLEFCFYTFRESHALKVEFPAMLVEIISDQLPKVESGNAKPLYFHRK
The series is described as follows: Displacement of [3H]-aldosterone from cytosolic fraction of human recombinant mineralocorticoid receptor by scintillation counting analysis. (In a radioligand displacement assay an active substance lowers the binding of a labelled ligand.)

Another series has as its target Estrogen receptor (Homo sapiens, UniProt P03372). The series is described as follows: Displacement of fluormone ES2 from human recombinant estrogen receptor-alpha expressed in insect Sf9 cells after 120 mins by fluorescence polarization assay. Put shortly:
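Assay run at Cerep. Fluorescence polarization with Fluormone ES2 tracer, using recombinant human ERα expressed in Sf9 cells and ERβ expressed in Hi5 cells.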
On the technique in general: In fluorescence polarisation assays a small probe gives low polarisation when free and higher when bound to something large.

The subject of series [4] is Rattus norvegicus. Briefly: Antidepressant-like activity in Wistar rat assessed as decrease in immobility time at 100 mg/kg, po administered at 1, 5, 23.5 hrs prior to testing measured for 5 mins by forced swimming test relative to vehicle-treated control. The arrangement: scale not given: the % may be the effect or the level left. The series is classed as functional.

Series [5] in a line: Volume of distribution at steady state in Sprague-Dawley rat at 1 mg/kg, iv by LC/MS/MS analysis. Conditions: in vivo, read-out: Vdss. The series is classed as ADME, organism-based. Put shortly:
as §1

A short description of series [6]: AUC (0 to t) in Sprague-Dawley rat at 1 mg/kg, iv by LC/MS/MS analysis. The series is classed as ADME, organism-based. Conditions: in vivo. Put shortly:
as §1

For another series, the target named is T2, Progesterone receptor (Homo sapiens, UniProt P06401).
T2 sequence (P06401 whole entry): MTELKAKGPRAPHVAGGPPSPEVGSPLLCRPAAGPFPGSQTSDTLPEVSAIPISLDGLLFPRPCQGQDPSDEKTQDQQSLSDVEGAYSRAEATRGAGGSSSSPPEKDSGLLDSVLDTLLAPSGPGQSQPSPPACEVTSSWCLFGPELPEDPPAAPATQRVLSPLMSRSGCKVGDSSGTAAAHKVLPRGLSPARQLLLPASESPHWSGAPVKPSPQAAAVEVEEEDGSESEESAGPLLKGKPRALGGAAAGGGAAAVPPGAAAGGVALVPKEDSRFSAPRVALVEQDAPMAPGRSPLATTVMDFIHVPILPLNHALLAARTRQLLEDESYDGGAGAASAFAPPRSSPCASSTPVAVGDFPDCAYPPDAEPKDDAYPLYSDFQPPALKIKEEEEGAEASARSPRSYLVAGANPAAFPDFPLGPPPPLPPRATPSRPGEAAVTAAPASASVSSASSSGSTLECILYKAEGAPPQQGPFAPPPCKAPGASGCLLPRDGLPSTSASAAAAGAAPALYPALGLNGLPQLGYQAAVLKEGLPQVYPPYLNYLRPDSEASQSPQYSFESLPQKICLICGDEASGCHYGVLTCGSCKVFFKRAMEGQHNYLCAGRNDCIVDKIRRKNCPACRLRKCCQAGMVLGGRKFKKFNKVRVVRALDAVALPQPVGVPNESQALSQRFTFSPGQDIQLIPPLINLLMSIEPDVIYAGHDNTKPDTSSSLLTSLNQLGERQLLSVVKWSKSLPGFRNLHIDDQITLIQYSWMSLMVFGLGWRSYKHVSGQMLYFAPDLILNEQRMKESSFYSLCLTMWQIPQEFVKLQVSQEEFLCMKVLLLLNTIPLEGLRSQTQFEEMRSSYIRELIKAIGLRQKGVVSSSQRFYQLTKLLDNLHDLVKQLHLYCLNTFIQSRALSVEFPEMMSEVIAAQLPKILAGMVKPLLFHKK
Briefly: Displacement of [3H]-progesterone from cytosolic fraction of human recombinant progesterone-B receptor by scintillation counting analysis.

Series [7] is described as follows: AUC (0 to infinity) in Sprague-Dawley rat at 10 mg/kg, po by LC/MS/MS analysis. The series is classed as ADME, organism-based. Details: dose 10 mg/kg, time infinity, route oral. As to conditions: in vivo. In short, it runs like this:
(§2)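 Male Sprague–Dawley rats dosed orally (n = 4). Jugular vein blood sampled at 0.25, 0.5, 1, 2, 4, 6 and 24 h into heparin, plasma obtained by centrifugation. Concentrations determined by LC/MS/MS.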

A short description of series [8]: Tmax in Sprague-Dawley rat at 10 mg/kg, po by LC/MS/MS analysis. The series is classed as ADME, organism-based. Conditions: in vivo. In short, it runs like this: as §2
In another series the test system is Plasma. Briefly: Unbound plasma concentration in Sprague-Dawley rat at 30 mg/kg, po measured at 1 hr by LC/MS/MS analysis. The series is classed as ADME, organism-based. As to conditions: in vivo. Put shortly: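 Male SD rats given 30 mg/kg orally (n = 3 per time point), killed at 1 and 3 h. Heparinized blood collected for plasma; brain rinsed in saline, weighed, homogenized in five volumes (w/v) saline. Plasma and brain levels by LC/MS/MS. Kp,uu,brain is the ratio of unbound brain to unbound plasma concentration.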

Series [9] relates to Rattus norvegicus. The series is described as follows: Antidepressant-like activity in Wistar rat assessed as decrease in immobility time at 30 mg/kg, po administered at 1, 5, 23.5 hrs prior to testing measured for 5 mins by forced swimming test relative to vehicle-treated control. The arrangement: scale not given: the % may be the effect or the level left. Format: functional.

Chain of Estrogen receptor (P03372 whole entry, looked up): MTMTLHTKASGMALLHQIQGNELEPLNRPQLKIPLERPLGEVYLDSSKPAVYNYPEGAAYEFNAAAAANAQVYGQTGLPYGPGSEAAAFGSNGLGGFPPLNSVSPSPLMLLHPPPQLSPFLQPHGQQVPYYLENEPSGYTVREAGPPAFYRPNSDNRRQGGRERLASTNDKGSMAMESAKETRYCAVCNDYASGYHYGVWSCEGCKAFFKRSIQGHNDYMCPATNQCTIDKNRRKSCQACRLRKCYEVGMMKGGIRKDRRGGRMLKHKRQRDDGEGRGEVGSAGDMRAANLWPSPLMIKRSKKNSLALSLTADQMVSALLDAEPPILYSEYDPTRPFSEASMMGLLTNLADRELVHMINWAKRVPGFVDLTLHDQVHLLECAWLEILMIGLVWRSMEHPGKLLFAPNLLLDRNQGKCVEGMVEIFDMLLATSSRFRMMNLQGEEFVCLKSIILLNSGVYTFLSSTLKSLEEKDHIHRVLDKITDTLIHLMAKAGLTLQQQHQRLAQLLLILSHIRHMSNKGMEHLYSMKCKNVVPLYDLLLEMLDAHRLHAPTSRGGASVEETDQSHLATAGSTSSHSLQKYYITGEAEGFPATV

The term clearance denotes a measure of how efficiently the substance is removed, as volume per time. One may read the Ki as the equilibrium dissociation constant of an inhibitor or competing ligand from its target. Broadly, the AUC(0-t) is exposure summed from dosing to a finite time, without extrapolation to infinity. A word on the AUC(0-inf): it is total exposure, with the tail of the curve extrapolated. The term Tmax denotes the time at which the peak concentration occurs. For the compound `Cc1noc(C)c1-c1cc2c(c3c1CCC3)NC(C)(C)C(=O)C2(C)C`, the Time with Rattus norvegicus [1] was 206.8 s. In series [2], the clearance is 37.1 mL/min/kg. In addition, the Ki was above 3000 nM in [3], above 2300 nM at Estrogen receptor and 1480 nM on Progesterone receptor. Further, the Activity in the series with Rattus norvegicus [4] was 80.7%; with Rattus norvegicus [9] it was 75.9%. The Vd in series [5] stood at 6.13 L/kg. Also, the AUC(0-t) in [6] was found to be 410 ng·h/mL. Moreover, the area under the curve AUC(0-inf) in series [7] worked out at 2720 ng·h/mL. In addition, the Tmax in series [8] amounted to 3.5 h. The “Cp(f)” value in the series with Plasma was 14.1 nM.

The values above are taken from ChEMBL document CHEMBL3580565, “Synthesis and Biological Evaluation of Cyclopentaquinoline Derivatives as Nonsteroidal Glucocorticoid Receptor Antagonists” (J Med Chem, 2015).
